ChEMBL document CHEMBL1135162, “Synthesis and evaluation of N-substituted 1,4-oxazepanyl Sordaricins as selective fungal EF-2 inhibitors” (2002)
Converted amounts (≈) assume the structure as drawn.

Experiments:
Type in all cases: functional
Aspergillus fumigatus = assay: Tested for in vitro antifungal activity against Aspergillus fumigatus ATCC 26430
Outline: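 Mould grown in microplates in RPMI1640 buffered at pH 7.0, incubated at 30 °C. MIC is the lowest test-compound concentration that inhibits growth by 80%.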

Candida albicans [1] = assay: Tested for in vitro antifungal activity against Candida albicans ATCC 24433
Outline: (§1)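 Microplate growth assay in RPMI1640 medium buffered at pH 7.0, incubated at 35 °C. MIC is the lowest test-compound concentration that inhibits fungal growth by 80%.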

Candida albicans [2] = assay: Tested for in vitro antifungal activity against Candida albicans ATCC 24433 in the presence of horse serum (20%)
Outline: (§2)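 RPMI1640 medium buffered at pH 7.0, with 20% horse serum added for the incubation. Microplates incubated at 35 °C. MIC is the lowest concentration giving 80% inhibition of fungal growth.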

Candida albicans [3] = assay: Tested for in vitro antifungal activity against Candida albicans ATCC 64550; outline: as §1
Candida albicans [4] = assay: Tested for in vitro antifungal activity against Candida albicans SANK51486; outline: as §1
Candida albicans [5] = assay: Tested for in vitro antifungal activity against Candida albicans SANK51486 in the presence of horse serum (20%); outline: as §2
Candida albicans [6] = assay: Tested for in vitro antifungal activity against Candida albicans TIMM3164; outline: as §1
Candida parapsilosis = assay: Tested for in vitro antifungal activity against Candida parapsilosis ATCC 90018; conditions: Lodderomyces parapsilosis; outline: as §1
Cryptococcus neoformans = assay: Tested for in vitro antifungal activity against Cryptococcus neoformans TIMM1855
Outline: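 Yeast grown in microplates in yeast nitrogen base buffered at pH 7.0, incubated at 35 °C. MIC is the lowest concentration inhibiting growth by 80%.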

Candida tropicalis = assay: Tested for in vitro antifungal activity against Candida tropicalis ATCC750; outline: as §1
Nakaseomyces glabratus = assay: Tested for in vitro antifungal activity against Candida glabrata ATCC 90030; outline: as §1

SMILES | MIC (Aspergillus fumigatus) | MIC (Candida albicans [1]) | MIC (Candida albicans [2]) | MIC (Candida albicans [3]) | MIC (Candida albicans [4]) | MIC (Candida albicans [5]) | MIC (Candida albicans [6]) | MIC (Candida parapsilosis) | MIC (Cryptococcus neoformans) | MIC (Candida tropicalis) | MIC (Nakaseomyces glabratus)
CO[C@H]1CN(Cc2ccc3c(c2)OCO3)C[C@H](OCC23C[C@@H]4[C@H](C)CC[C@H]4C4(C=O)CC2C=C(C(C)C)C34C(=O)O)O[C@@H]1C (stereo not given in full) | > 16 µg/mL | 0.031 µg/mL (≈ 0.0508 µM) | 1 µg/mL | 0.031 µg/mL (≈ 0.0508 µM) | 0.016 µg/mL (≈ 0.0262 µM) | 0.5 µg/mL | 0.031 µg/mL (≈ 0.0508 µM) | > 16 µg/mL | 2 µg/mL (≈ 3.28 µM) | 0.25 µg/mL (≈ 0.41 µM) | 0.5 µg/mL (≈ 0.82 µM)
CO[C@H]1CN(CC=C(C)C)C[C@H](OCC23C[C@@H]4[C@H](C)CC[C@H]4C4(C=O)CC2C=C(C(C)C)C34C(=O)O)O[C@@H]1C (stereo not given in full) | > 16 µg/mL | 0.25 µg/mL (≈ 0.46 µM) | 2 µg/mL | 0.5 µg/mL (≈ 0.92 µM) | 0.125 µg/mL (≈ 0.23 µM) | 1 µg/mL | 0.25 µg/mL (≈ 0.46 µM) | > 16 µg/mL | > 16 µg/mL | 2 µg/mL (≈ 3.68 µM) | 16 µg/mL (≈ 29.4 µM)
CO[C@H]1CN(CC=C(Cl)Cl)C[C@H](OCC23C[C@@H]4[C@H](C)CC[C@H]4C4(C=O)CC2C=C(C(C)C)C34C(=O)O)O[C@@H]1C (stereo not given in full) | > 16 µg/mL | ≤ 0.031 µg/mL | 2 µg/mL | 0.063 µg/mL (≈ 0.108 µM) | ≤ 0.031 µg/mL | 1 µg/mL | ≤ 0.031 µg/mL | > 16 µg/mL | 8 µg/mL (≈ 13.7 µM) | 0.5 µg/mL (≈ 0.855 µM) | 1 µg/mL (≈ 1.71 µM)
CO[C@H]1CN(Cc2ccccc2)C[C@H](OCC23C[C@@H]4[C@H](C)CC[C@H]4C4(C=O)CC2C=C(C(C)C)C34C(=O)O)O[C@@H]1C (stereo not given in full) | > 32 µg/mL | ≤ 0.063 µg/mL | 1 µg/mL | ≤ 0.063 µg/mL | ≤ 0.063 µg/mL | 0.5 µg/mL | 0.125 µg/mL (≈ 0.221 µM) | > 32 µg/mL | 4 µg/mL (≈ 7.07 µM) | 0.25 µg/mL (≈ 0.442 µM) | 0.5 µg/mL (≈ 0.884 µM)
COc1ccc(CN2C[C@H](OCC34C[C@@H]5[C@H](C)CC[C@H]5C5(C=O)CC3C=C(C(C)C)C45C(=O)O)O[C@H](C)[C@@H](OC)C2)cc1 (stereo not given in full) | > 32 µg/mL | ≤ 0.063 µg/mL | 1 µg/mL | ≤ 0.063 µg/mL | ≤ 0.063 µg/mL | 0.5 µg/mL | ≤ 0.063 µg/mL | > 32 µg/mL | 2 µg/mL (≈ 3.36 µM) | 0.25 µg/mL (≈ 0.42 µM) | 0.25 µg/mL (≈ 0.42 µM)
CO[C@H]1CN(Cc2ccc(SC)cc2)C[C@H](OCC23C[C@@H]4[C@H](C)CC[C@H]4C4(C=O)CC2C=C(C(C)C)C34C(=O)O)O[C@@H]1C (stereo not given in full) | > 16 µg/mL | 0.063 µg/mL (≈ 0.103 µM) | 4 µg/mL | 0.125 µg/mL (≈ 0.204 µM) | ≤ 0.031 µg/mL | 2 µg/mL | 0.063 µg/mL (≈ 0.103 µM) | > 16 µg/mL | > 16 µg/mL | 0.5 µg/mL (≈ 0.817 µM) | 2 µg/mL (≈ 3.27 µM)
CC(C)C1=CC2CC3(C=O)[C@@H]4CC[C@@H](C)[C@H]4CC2(CSC2CCCCC2)C13C(=O)O (stereo not given in full) | > 8 µg/mL | 0.031 µg/mL (≈ 0.072 µM) | 8 µg/mL | 0.125 µg/mL (≈ 0.29 µM) | ≤ 0.016 µg/mL | 4 µg/mL | 0.063 µg/mL (≈ 0.146 µM) | > 8 µg/mL | > 8 µg/mL | 2 µg/mL (≈ 4.64 µM) | 0.031 µg/mL (≈ 0.072 µM)
C/C=C/C=C\C(=O)O[C@H]1[C@H](O)[C@H](OCC23C[C@@H]4[C@H](C)CC[C@H]4C4(C=O)CC2C=C(C(C)C)C34C(=O)O)O[C@H](C)[C@H]1OC (stereo not given in full) | > 4 µg/mL | 0.5 µg/mL (≈ 0.852 µM) | 4 µg/mL | 0.5 µg/mL (≈ 0.852 µM) | 0.25 µg/mL (≈ 0.426 µM) |  | 0.5 µg/mL (≈ 0.852 µM) | > 4 µg/mL | 0.25 µg/mL (≈ 0.426 µM) | 0.5 µg/mL (≈ 0.852 µM) | > 4 µg/mL
COc1cccc(CN2C[C@H](OCC34C[C@@H]5[C@H](C)CC[C@H]5C5(C=O)CC3C=C(C(C)C)C45C(=O)O)O[C@H](C)[C@@H](OC)C2)c1 (stereo not given in full) | > 16 µg/mL | 0.063 µg/mL (≈ 0.106 µM) | 2 µg/mL | 0.125 µg/mL (≈ 0.21 µM) | ≤ 0.031 µg/mL | 2 µg/mL | 0.063 µg/mL (≈ 0.106 µM) | > 16 µg/mL | 2 µg/mL (≈ 3.36 µM) | 0.5 µg/mL (≈ 0.839 µM) | 8 µg/mL (≈ 13.4 µM)
CO[C@H]1CN(Cc2ccc(C(F)(F)F)cc2)C[C@H](OCC23C[C@@H]4[C@H](C)CC[C@H]4C4(C=O)CC2C=C(C(C)C)C34C(=O)O)O[C@@H]1C (stereo not given in full) | > 32 µg/mL | 0.5 µg/mL (≈ 0.789 µM) | 32 µg/mL | 1 µg/mL (≈ 1.58 µM) | 0.25 µg/mL (≈ 0.394 µM) | 16 µg/mL | 0.5 µg/mL (≈ 0.789 µM) | > 32 µg/mL | > 32 µg/mL | 2 µg/mL (≈ 3.16 µM) | 8 µg/mL (≈ 12.6 µM)
CO[C@H]1CN(Cc2ccc(Cl)cc2)C[C@H](OCC23C[C@@H]4[C@H](C)CC[C@H]4C4(C=O)CC2C=C(C(C)C)C34C(=O)O)O[C@@H]1C (stereo not given in full) | > 32 µg/mL | ≤ 0.063 µg/mL | 8 µg/mL | ≤ 0.063 µg/mL | ≤ 0.063 µg/mL | 4 µg/mL | ≤ 0.063 µg/mL | > 32 µg/mL | 4 µg/mL (≈ 6.66 µM) | 0.5 µg/mL (≈ 0.833 µM) | 1 µg/mL (≈ 1.67 µM)
C=C(Cl)CN1C[C@H](OCC23C[C@@H]4[C@H](C)CC[C@H]4C4(C=O)CC2C=C(C(C)C)C34C(=O)O)O[C@H](C)[C@@H](OC)C1 (stereo not given in full) | > 16 µg/mL | 0.031 µg/mL (≈ 0.0563 µM) | 0.5 µg/mL | 0.031 µg/mL (≈ 0.0563 µM) | 0.016 µg/mL (≈ 0.0291 µM) | 0.5 µg/mL | 0.031 µg/mL (≈ 0.0563 µM) | 16 µg/mL (≈ 29.1 µM) | 0.125 µg/mL (≈ 0.227 µM) | 0.25 µg/mL (≈ 0.454 µM) | 0.125 µg/mL (≈ 0.227 µM)
C=C(Cl)CN1C[C@H](OCC23C[C@@H]4[C@H](C)CC[C@H]4C4(C=O)CC2C=C(C(C)C)C34C(=O)O)O[C@H](C)C1 (stereo not given in full) | > 16 µg/mL | 0.031 µg/mL (≈ 0.0613 µM) | 0.5 µg/mL | 0.031 µg/mL (≈ 0.0613 µM) | 0.016 µg/mL (≈ 0.0316 µM) | 0.25 µg/mL | 0.031 µg/mL (≈ 0.0613 µM) | 8 µg/mL (≈ 15.8 µM) | 16 µg/mL (≈ 31.6 µM) | 0.125 µg/mL (≈ 0.247 µM) | 0.125 µg/mL (≈ 0.247 µM)
CO[C@H]1CN(CC2=CCCCC2)C[C@H](OCC23C[C@@H]4[C@H](C)CC[C@H]4C4(C=O)CC2C=C(C(C)C)C34C(=O)O)O[C@@H]1C (stereo not given in full) | > 16 µg/mL | 0.125 µg/mL (≈ 0.219 µM) | 8 µg/mL | 0.125 µg/mL (≈ 0.219 µM) | 0.063 µg/mL (≈ 0.111 µM) | 4 µg/mL | 0.125 µg/mL (≈ 0.219 µM) | > 16 µg/mL | 8 µg/mL (≈ 14 µM) | 1 µg/mL (≈ 1.76 µM) | 4 µg/mL (≈ 7.02 µM)
C=CCN1C[C@H](OCC23C[C@@H]4[C@H](C)CC[C@H]4C4(C=O)CC2C=C(C(C)C)C34C(=O)O)O[C@H](C)[C@@H](OC)C1 (stereo not given in full) | > 16 µg/mL | 0.063 µg/mL (≈ 0.122 µM) | 0.25 µg/mL | 0.063 µg/mL (≈ 0.122 µM) | 0.031 µg/mL (≈ 0.0601 µM) | 0.25 µg/mL | 0.063 µg/mL (≈ 0.122 µM) | > 16 µg/mL | > 16 µg/mL | 0.5 µg/mL (≈ 0.97 µM) | 0.25 µg/mL (≈ 0.485 µM)
C=CCCN1C[C@H](OCC23C[C@@H]4[C@H](C)CC[C@H]4C4(C=O)CC2C=C(C(C)C)C34C(=O)O)O[C@H](C)[C@@H](OC)C1 (stereo not given in full) | > 16 µg/mL | 0.125 µg/mL (≈ 0.236 µM) |  | 0.25 µg/mL (≈ 0.472 µM) | 0.063 µg/mL (≈ 0.119 µM) |  | 0.125 µg/mL (≈ 0.236 µM) | > 16 µg/mL | > 16 µg/mL | 1 µg/mL (≈ 1.89 µM) | 4 µg/mL (≈ 7.55 µM)
OC(Cn1cncn1)(Cn1cncn1)c1ccc(F)cc1F [FLUCONAZOLE] |  |  |  | 4 µg/mL (≈ 13.1 µM) |  |  | 4 µg/mL (≈ 13.1 µM) |  |  |  | 
